Experiments:
HCT-116 = assay: Cytotoxicity against human HCT116 cells measured per disk after 5 days by hemocytometer counting; assay type: functional, cell-based
Procedure, shortened: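 HCT-116 cells seeded at 5 × 10^4 cells per T25 flask in RPMI-1640 with 15% FBS, 1% penicillin-streptomycin and 1% glutamine, 37 °C, 5% CO2. Drug added at several concentrations on day 3, then incubated 120 h (5 d). Cells trypsinized, washed and resuspended in HBSS, counted by hemocytometer. Counts normalized to untreated control to give IC50.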

MC-38 [1] = assay: Selective toxicity against mouse C38 cells assessed as differential zone units at 68 ug/mL by disk diffusion soft agar colony formation assay relative to mouse L1210 cells; assay type: functional
Procedure, shortened: (§1)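 Murine Colon 38 and leukemia L1210 cells tested in the disk diffusion soft agar colony formation assay. Differential cytotoxicity expressed as the difference in inhibition zone size between the two lines, in zone units (200 zone units = 6 mm).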

MC-38 [2] = assay: Selective toxicity against mouse C38 cells assessed as differential zone units at 66 ug/mL by disk diffusion soft agar colony formation assay relative to mouse L1210 cells; assay type: functional; procedure, shortened: as §1
MC-38 [3] = assay: Selective toxicity against mouse C38 cells assessed as differential zone units at 1.9 ug/mL by disk diffusion soft agar colony formation assay relative to mouse L1210 cells; assay type: functional; procedure, shortened: as §1
MC-38 [4] = assay: Selective toxicity against mouse C38 cells assessed as differential zone units at 0.26 ug/mL by disk diffusion soft agar colony formation assay relative to mouse L1210 cells; assay type: functional; procedure, shortened: as §1
MC-38 [5] = assay: Selective toxicity against mouse C38 cells assessed as differential zone units at 0.23 ug/mL by disk diffusion soft agar colony formation assay relative to mouse L1210 cells; assay type: functional
Procedure, shortened: (§2)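 Disk diffusion soft agar colony-formation assay with murine Colon 38 (colon adenocarcinoma) and L1210 (lymphocytic leukemia) cells. The zone of inhibited colony formation around each disk is measured in zone units, where 200 zone units = 6 mm. Selectivity is the solid tumor minus leukemia zone difference.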

MC-38 [6] = assay: Selective toxicity against mouse C38 cells assessed as differential zone units at 0.24 ug/mL by disk diffusion soft agar colony formation assay relative to mouse L1210 cells; assay type: functional; procedure, shortened: as §2

| Compound | IC50 (HCT-116) [µg] | also measured |
| --- | --- | --- |
| COc1cc(-c2coc3cc4c(c(OC)c3c2=O)C=CC(C)(C)O4)ccc1OC[C@@H](O)C(C)(C)O [PIERREIONE A] | 7.5 | Activity (MC-38 [1]): 300 Zone units |
| COc1cc(-c2coc3cc4c(cc3c2=O)C=CC(C)(C)O4)ccc1OC[C@@H](O)C(C)(C)O [PIERREIONE B] | 18 | Activity (MC-38 [2]): 300 Zone units |
| COc1cc(-c2coc3cc4c(c(OC)c3c2=O)C=CC(C)(C)O4)ccc1OCC=C(C)C [PIERREIONE C] | > 46 | – |
| COc1cc(-c2coc3cc4c(cc3c2=O)C=CC(C)(C)O4)ccc1OCC=C(C)C [PIERREIONE D] | 30 | Activity (MC-38 [3]): 600 Zone units |
| C=C(C)[C@H]1Cc2c(ccc3c2O[C@@H]2COc4cc(OC)c(OC)cc4[C@]2(O)C3=O)O1 [ROTENOLONE] | 0.055 | Activity (MC-38 [4]): 450 Zone units |
| C=C(C)[C@H]1Cc2c(ccc3c2O[C@@H]2COc4cc(OC)c(OC)cc4[C@@H]2C3=O)O1 [ROTENONE] | 0.045 | Activity (MC-38 [5]): 500 Zone units |
| COc1cc2c(cc1OC)[C@]1(O)C(=O)c3ccc4c(c3O[C@@H]1CO2)C=CC(C)(C)O4 [TEPHROSIN] | 0.04 | Activity (MC-38 [6]): 550 Zone units |
